Assay results of several laboratories.
Compare with care: the assays were run in different laboratories.
Read-out: cell growth or viability

`Cc1ncsc1-c1ccc([C@H](C)NC(=O)[C@@H]2C[C@@H](O)CN2C(=O)[C@@H](c2cc(N3CCC(CN4CCC(OC5CC(Oc6cc(N7C8CCC7CN(c7cc(-c9ccccc9O)nnc7N)C8)ccn6)C5)CC4)CC3)no2)C(C)C)cc1` (some centres unmarked) gave an IC50 of 4.3 nM (VCaP; ATP luminescence; 7 days).
`CN(C)c1ccc(C(=O)NCCCCCCC(=O)NO)cc1` gave a viability of 62.3% (OCI-Ly1; ATP luminescence; 0.5 µM; 5 days).
`CC(=O)N[C@H]1[C@@H](O[C@@H]2O[C@H](C[C@@H](O)[C@H]3O[C@@H](n4ccc(=O)[nH]c4=O)[C@H](O)[C@@H]3O)[C@H](O)[C@H](O)[C@H]2NC(=O)/C=C/CCCCCCCCCC(C)C)O[C@H](CO)[C@@H](O)[C@@H]1O` gave an IC50 of 250 nM (MCF-10A; WST-1).
With `CC[C@H](C)[C@@H]([C@@H](CC(=O)N1CCC[C@H]1[C@H](OC)[C@@H](C)C(=O)N[C@H](C)[C@@H](O)c1ccccc1)OC)N(C)C(=O)[C@@H](NC(=O)[C@H](C(C)C)N(C)C(=O)OCc1ccc(NC(=O)[C@H](CCCNC(N)=O)NC(=O)[C@@H](NC(=O)CCOCCOCCOCCOCCC(=O)N[C@@H]2CSSC[C@H](C(=O)O)NC(=O)CNC(=O)[C@@H](CCCNC(=N)N)NC(=O)CNC(=O)[C@@H](C(C)C)NC(=O)CNC(=O)[C@@H](C)NC(=O)[C@@H](CCCNC(=N)N)NC2=O)C(C)C)cc1)C(C)C` the IC50 was 500 nM (4T1; resazurin; 24 h).
For `CC[C@H](C)[C@@H]([C@@H](CC(=O)N1CCC[C@H]1[C@H](OC)[C@@H](C)C(=O)N[C@H](C)[C@@H](O)c1ccccc1)OC)N(C)C(=O)[C@@H](NC(=O)[C@@H](NC)C(C)C)C(C)C`, the IC50 was 0.294 nM (4T1; CCK-8).
For `Cc1ccc(NC(=O)c2ccc(CN3CCN(C)CC3)cc2)cc1Nc1nccc(-c2cccnc2)n1`, the viability was 41.6% (K562; MTT; 0.2 µM).
The IC50 of `N.N.[Cl][Pt][Cl]` is reported as 34600 nM (MCF-10A; MTT; 48 h; dark).
The inhibition of `N.N.[Cl][Pt][Cl]` is reported as 97% (K562; ATP luminescence; 10 µM; 72 h).
